The target in test [1] is Heat shock protein HSP 90-beta/Hsp90 co-chaperone Cdc37 (Homo sapiens) (UniProt P08238+Q16543). The experiment in a line: Inhibition of His-tagged HSP90/GST-tagged Cdc37 (unknown origin) protein-protein interaction at 100 uM measured after 1 hr by HTRF assay relative to control. It is filed as protein-complex assay. In short, it runs like this: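 His-Hsp90 and GST-Cdc37 were premixed at a final 80 nM in PBS with 200 mM KF, pH 7.4. Compound was added and the mix incubated 1 h at 37 °C, then read by HTRF. Inhibition rate was taken at 100 μM compound.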
A general note: TR-FRET usually uses a lanthanide donor and a delayed reading to cut background.

The target of test [2] is T1, Heat shock protein HSP90 (Homo sapiens, UniProt P07900+P08238). The experiment in a line: Binding affinity to recombinant […] HSP90 N-terminal domain (9 to 236 residues) (unknown origin) expressed in Escherichia coli BL21 (DE3) at 200 uM by NMR spectra analysis.
The target in test [3] is T1, Heat shock protein HSP90. The experiment in a line: Binding affinity to recombinant […] HSP90 N-terminal domain (9 to 236 residues) (unknown origin) expressed in Escherichia coli BL21 (DE3) at 100 uM by STD NMR spectra analysis. In short, it runs like this:
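STD NMR: 100 µM compound with 5 µM Hsp90 in 20 mM sodium phosphate, 150 mM NaCl, 5% DMSO, pH 7.4. Three independent experiments.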

Test [4] concerns the target T1, Heat shock protein HSP90. The experiment in a line: Binding affinity to recombinant full-length 15N-labelled HSP90 N-terminal domain (9 to 236 residues) (unknown origin) expressed in Escherichia coli BL21 (DE3) at 250 to 500 uM by 15N 1H HSQC spectra analysis.
The target in test [5] is T1, Heat shock protein HSP90. The experiment in a line: Binding affinity to recombinant […] HSP90 N-terminal domain (9 to 236 residues) (unknown origin) expressed in Escherichia coli BL21 (DE3) assessed as change in melting temperature by SYPRO dye based thermal shift assay. In short, it runs like this: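 Hsp90 N-terminal domain (10 µM) mixed with compound at 200, 100, 50 or 10 µM in 1× PBS, pH 8.0, with 6× SYPRO Orange. Heated from room temperature to 99 °C at 1 °C/min; fluorescence read at 492 nm excitation and 610 nm emission.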

Test [6] deals with HCT-116. The experiment in a line: Antitumor activity against human HCT116 cells xenografted in BALB/c mouse assessed as tumor growth inhibition at 40 mg/kg, po administered once daily for 21 days. It is filed as functional, organism-based. In short, it runs like this:
(§1)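 1×10^7 HCT116 cells mixed 3:1 with Matrigel were injected into the flanks of 6-week-old BALB/c nude mice, which were randomised into groups. Dosing started at mean tumour volume 125 mm³: daily oral gavage for 21 days in 0.9% saline with 5% DMSO at 40 or 80 mg/kg. Tumour volume measured daily by calipers (length×width²/2); n = 6. Tumours fixed in 4% formaldehyde, paraffin-embedded, 4 µm H&E sections.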

Test [7] deals with HCT-116. Kind of test: Antitumor activity against human HCT116 cells xenografted in BALB/c mouse assessed as reduction in tumor cells at 80 mg/kg, po administered once daily for 21 days measured post-last dose by H and E staining-based imaging analysis. It is filed as functional, organism-based. In short, it runs like this: as §1
(In xenograft studies the graft and the host belong to different species.)

Test [8] concerns HCT-116. Kind of test: Antitumor activity against human HCT116 cells xenografted in BALB/c mouse assessed as reduction in tumor cells at 40 mg/kg, po administered once daily for 21 days measured post-last dose by H and E staining-based imaging analysis. It is filed as functional, organism-based. In short, it runs like this:
as §1

Test [9] deals with Mus musculus. Kind of test: In vivo inhibition of HSP90-CDC37 protein-protein interaction in human HCT116 cells xenografted BALB/c mouse assessed as reduction in CDK4 level at 80 mg/kg, po administered once daily for 21 days measured post-last dose by immunohistochemical analysis. It is filed as functional, organism-based. In short, it runs like this: (§2)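 Tumours from the 21-day daily oral xenograft study (40 or 80 mg/kg) were formalin-fixed and cut into 4 µm paraffin sections. Peroxidase quenched with 3% H₂O₂; antigen retrieval by boiling in 10 mM citrate, pH 6.0. Blocked with 3% BSA; anti-CDK4 at 4 °C overnight; secondary 20 min at 37 °C. DAB detection, haematoxylin counterstain, viewed at 200×.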

Test [10] relates to Mus musculus. Kind of test: In vivo inhibition of HSP90-CDC37 protein-protein interaction in human HCT116 cells xenografted BALB/c mouse assessed as reduction in CDK4 level at 40 mg/kg, po administered once daily for 21 days measured post-last dose by immunohistochemical analysis. Format: functional, organism-based. In short, it runs like this:
as §2

Activity calls are given as the source filed them. No cut-off for these calls is given here.

Usually inhibition stands for the share of the control response that was lost under treatment. What is called ΔTm is the shift of the melting midpoint relative to a reference.

The molecule `Cc1cc(C)c(S(=O)(=O)N(CC(=O)O)c2ccc(Nc3ccnc(N4CCCC4)n3)cc2)c(C)c1` yielded an inhibition in test [1] of 72.6%. The outcome on Heat shock protein HSP90 [2], on Heat shock protein HSP90 [3], on Heat shock protein HSP90 [4] and in the test with HCT-116 [7] was Active. In addition, on Heat shock protein HSP90 [5], the shift in melting temperature (ΔTm) worked out at 2.13 °C. Besides, the TGI result with HCT-116 [6] was “inactive”. The result in the test on HCT-116 [8] was inactive. In addition, the inhibition entry in the test with Mus musculus [9] is “Active”. Further, in the test on Mus musculus [10], the inhibition entry is “inactive”.

(Values after ChEMBL document CHEMBL4376883, “Discovery and Optimization of Small Molecules Targeting the Protein-Protein Interaction of Heat Shock Protein 90 (Hsp90) and Cell Division Cycle 37 as Orally Active Inhibitors for the Treatment of Colorectal Cancer” (J Med Chem, 2020).)
